{
  "source": "ChEMBL document CHEMBL1949538",
  "about": "“Hybrids of privileged structures benzothiazoles and pyrrolo[2,1-c] [1,4]benzodiazepin-5-one, and diversity-oriented synthesis of benzothiazoles” (Eur J Med Chem, 2012)",
  "data": [
    {"system": "A549", "experiment": "Cytotoxicity against human A549 cells after 2 days by MTT assay", "assay_type": "functional, cell-based", "conditions": "A549, 48 h", "method_in_brief": "(§1)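 Leukemia lines (HL-60, THP-1, U-937, Jurkat) grown in RPMI-1640, A-549 in DMEM, both with 10% heat-inactivated FCS at 37 °C, 5% CO2. Cells seeded at 2 × 10⁴/well, dosed after 24 h and read 2 days later. MTT (5 mg/mL stock) added for 4 h at 37 °C, formazan dissolved in DMSO, read at 570 nm. Five replicates; IC50 from linear regression.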", "units": {"IC50": "µM"}, "values": [
      {"compound": "COc1cc2nc(-c3cccc(N)c3C)sc2c(OC)c1OC", "IC50": 4.56},
      {"compound": "COc1ccc2nc(-c3ccc(N=C(NC4CCCCC4)NC4CCCCC4)cc3)sc2c1", "IC50": 3.23},
      {"compound": "CC1(C)O[C@H]2O[C@H]([C@H](O)CO)[C@H](OCc3ccc(-c4nc5ccc(F)cc5s4)cc3)[C@H]2O1", "IC50": 5.01},
      {"compound": "COc1ccc2nc(-c3ccc(C)c(N)c3)sc2c1", "IC50": "> 50"},
      {"compound": "Cc1ccc(-c2nc3ccc(F)cc3s2)cc1N", "IC50": "> 50"},
      {"compound": "Cc1ccc(-c2nc3ccccc3s2)cc1N", "IC50": "> 50"},
      {"compound": "COc1ccc2nc(-c3ccc(NC(=O)NCc4ccccc4)cc3)sc2c1", "IC50": "> 50"},
      {"compound": "COc1ccc2nc(-c3ccc(NC(=O)C4CC4)cc3)sc2c1", "IC50": "> 50"},
      {"compound": "CC1(C)O[C@H]2O[C@H]([C@H]3COC(C)(C)O3)[C@H](OCc3ccc(-c4nc5ccc(F)cc5s4)cc3)[C@H]2O1", "IC50": "> 50"},
      {"compound": "COc1ccc2nc(-c3ccc(N)cc3)sc2c1", "IC50": "> 50"},
      {"compound": "CC[C@@]1(O)C(=O)OCc2c1cc1n(c2=O)Cc2cc3ccccc3nc2-1", "note": "[CAMPTOTHECIN]", "IC50": 0.008}
    ]},
    {"system": "THP-1", "experiment": "Cytotoxicity against human THP1 cells after 2 days by MTT assay", "assay_type": "functional, cell-based", "conditions": "THP-1, 48 h", "method_in_brief": "as §1", "units": {"IC50": "µM"}, "values": [
      {"compound": "COc1ccc2nc(-c3ccc4c(c3)N=C[C@@H]3CCCN3C4=O)sc2c1", "IC50": 2.14},
      {"compound": "O=C1c2ccc(-c3nc4ccc(F)cc4s3)cc2N=C[C@@H]2CCCN12", "IC50": 0.49},
      {"compound": "O=C1c2ccc(-c3nc4ccccc4s3)cc2N=C[C@@H]2CCCN12", "IC50": 3.09},
      {"compound": "COc1cc2nc(-c3cccc(N)c3C)sc2c(OC)c1OC", "IC50": 3.56},
      {"compound": "COc1ccc2nc(-c3ccc(N=C(NC4CCCCC4)NC4CCCCC4)cc3)sc2c1", "IC50": 3.1},
      {"compound": "CC1(C)O[C@H]2O[C@H]([C@H](O)CO)[C@H](OCc3ccc(-c4nc5ccc(F)cc5s4)cc3)[C@H]2O1", "IC50": 3},
      {"compound": "COc1ccc2nc(-c3ccc(C)c(N)c3)sc2c1", "IC50": "> 50"},
      {"compound": "Cc1ccc(-c2nc3ccc(F)cc3s2)cc1N", "IC50": "> 50"},
      {"compound": "Cc1ccc(-c2nc3ccccc3s2)cc1N", "IC50": "> 50"},
      {"compound": "COc1ccc2nc(-c3ccc(NC(=O)NCc4ccccc4)cc3)sc2c1", "IC50": "> 50"},
      {"compound": "COc1ccc2nc(-c3ccc(NC(=O)C4CC4)cc3)sc2c1", "IC50": "> 50"},
      {"compound": "CC1(C)O[C@H]2O[C@H]([C@H]3COC(C)(C)O3)[C@H](OCc3ccc(-c4nc5ccc(F)cc5s4)cc3)[C@H]2O1", "IC50": "> 50"},
      {"compound": "COc1ccc2nc(-c3ccc(N)cc3)sc2c1", "IC50": "> 50"},
      {"compound": "CC[C@@]1(O)C(=O)OCc2c1cc1n(c2=O)Cc2cc3ccccc3nc2-1", "note": "[CAMPTOTHECIN]", "IC50": 0.071}
    ]},
    {"system": "HL-60", "experiment": "Cytotoxicity against human HL60 cells after 2 days by MTT assay", "assay_type": "functional, cell-based", "conditions": "HL-60, 48 h", "method_in_brief": "as §1", "units": {"IC50": "µM"}, "values": [
      {"compound": "COc1ccc2nc(-c3ccc4c(c3)N=C[C@@H]3CCCN3C4=O)sc2c1", "IC50": 6.39},
      {"compound": "O=C1c2ccc(-c3nc4ccc(F)cc4s3)cc2N=C[C@@H]2CCCN12", "IC50": 4.13},
      {"compound": "O=C1c2ccc(-c3nc4ccccc4s3)cc2N=C[C@@H]2CCCN12", "IC50": 7.27},
      {"compound": "COc1cc2nc(-c3cccc(N)c3C)sc2c(OC)c1OC", "IC50": 5.63},
      {"compound": "COc1ccc2nc(-c3ccc(N=C(NC4CCCCC4)NC4CCCCC4)cc3)sc2c1", "IC50": 7.15},
      {"compound": "CC1(C)O[C@H]2O[C@H]([C@H](O)CO)[C@H](OCc3ccc(-c4nc5ccc(F)cc5s4)cc3)[C@H]2O1", "IC50": 22.3},
      {"compound": "COc1ccc2nc(-c3ccc(C)c(N)c3)sc2c1", "IC50": "> 50"},
      {"compound": "Cc1ccc(-c2nc3ccc(F)cc3s2)cc1N", "IC50": "> 50"},
      {"compound": "Cc1ccc(-c2nc3ccccc3s2)cc1N", "IC50": "> 50"},
      {"compound": "COc1ccc2nc(-c3ccc(NC(=O)NCc4ccccc4)cc3)sc2c1", "IC50": "> 50"},
      {"compound": "COc1ccc2nc(-c3ccc(NC(=O)C4CC4)cc3)sc2c1", "IC50": "> 50"},
      {"compound": "CC1(C)O[C@H]2O[C@H]([C@H]3COC(C)(C)O3)[C@H](OCc3ccc(-c4nc5ccc(F)cc5s4)cc3)[C@H]2O1", "IC50": "> 50"},
      {"compound": "COc1ccc2nc(-c3ccc(N)cc3)sc2c1", "IC50": "> 50"},
      {"compound": "CC[C@@]1(O)C(=O)OCc2c1cc1n(c2=O)Cc2cc3ccccc3nc2-1", "note": "[CAMPTOTHECIN]", "IC50": 0.6}
    ]},
    {"system": "Jurkat", "experiment": "Cytotoxicity against human Jurkat cells after 2 days by MTT assay", "assay_type": "functional, cell-based", "conditions": "48 h", "method_in_brief": "as §1", "units": {"IC50": "µM"}, "values": [
      {"compound": "COc1ccc2nc(-c3ccc4c(c3)N=C[C@@H]3CCCN3C4=O)sc2c1", "IC50": 11.3},
      {"compound": "O=C1c2ccc(-c3nc4ccc(F)cc4s3)cc2N=C[C@@H]2CCCN12", "IC50": 6.58},
      {"compound": "O=C1c2ccc(-c3nc4ccccc4s3)cc2N=C[C@@H]2CCCN12", "IC50": 9.43},
      {"compound": "COc1cc2nc(-c3cccc(N)c3C)sc2c(OC)c1OC", "IC50": 9.75},
      {"compound": "COc1ccc2nc(-c3ccc(N=C(NC4CCCCC4)NC4CCCCC4)cc3)sc2c1", "IC50": 2.23},
      {"compound": "CC1(C)O[C@H]2O[C@H]([C@H](O)CO)[C@H](OCc3ccc(-c4nc5ccc(F)cc5s4)cc3)[C@H]2O1", "IC50": 3.2},
      {"compound": "COc1ccc2nc(-c3ccc(C)c(N)c3)sc2c1", "IC50": "> 50"},
      {"compound": "Cc1ccc(-c2nc3ccc(F)cc3s2)cc1N", "IC50": "> 50"},
      {"compound": "Cc1ccc(-c2nc3ccccc3s2)cc1N", "IC50": "> 50"},
      {"compound": "COc1ccc2nc(-c3ccc(NC(=O)NCc4ccccc4)cc3)sc2c1", "IC50": "> 50"},
      {"compound": "COc1ccc2nc(-c3ccc(NC(=O)C4CC4)cc3)sc2c1", "IC50": "> 50"},
      {"compound": "CC1(C)O[C@H]2O[C@H]([C@H]3COC(C)(C)O3)[C@H](OCc3ccc(-c4nc5ccc(F)cc5s4)cc3)[C@H]2O1", "IC50": "> 50"},
      {"compound": "COc1ccc2nc(-c3ccc(N)cc3)sc2c1", "IC50": "> 50"},
      {"compound": "CC[C@@]1(O)C(=O)OCc2c1cc1n(c2=O)Cc2cc3ccccc3nc2-1", "note": "[CAMPTOTHECIN]", "IC50": 0.026},
      {"compound": "COc1cc([C@@H]2c3cc4c(cc3[C@@H](O[C@@H]3O[C@@H]5CO[C@@H](C)O[C@H]5[C@H](O)[C@H]3O)[C@H]3COC(=O)[C@H]23)OCO4)cc(OC)c1O", "note": "[ETOPOSIDE]", "IC50": 5.35}
    ]},
    {"system": "U-937", "experiment": "Cytotoxicity against human U937 cells after 2 days by MTT assay", "assay_type": "functional, cell-based", "conditions": "U-937, 48 h", "method_in_brief": "as §1", "units": {"IC50": "µM"}, "values": [
      {"compound": "COc1ccc2nc(-c3ccc4c(c3)N=C[C@@H]3CCCN3C4=O)sc2c1", "IC50": 6.03},
      {"compound": "O=C1c2ccc(-c3nc4ccc(F)cc4s3)cc2N=C[C@@H]2CCCN12", "IC50": 3.44},
      {"compound": "O=C1c2ccc(-c3nc4ccccc4s3)cc2N=C[C@@H]2CCCN12", "IC50": 5.41},
      {"compound": "COc1ccc2nc(-c3ccc(C)c(N)c3)sc2c1", "IC50": "> 50"},
      {"compound": "Cc1ccc(-c2nc3ccc(F)cc3s2)cc1N", "IC50": "> 50"},
      {"compound": "Cc1ccc(-c2nc3ccccc3s2)cc1N", "IC50": "> 50"},
      {"compound": "COc1ccc2nc(-c3ccc(NC(=O)NCc4ccccc4)cc3)sc2c1", "IC50": "> 50"},
      {"compound": "COc1ccc2nc(-c3ccc(NC(=O)C4CC4)cc3)sc2c1", "IC50": "> 50"},
      {"compound": "CC1(C)O[C@H]2O[C@H]([C@H]3COC(C)(C)O3)[C@H](OCc3ccc(-c4nc5ccc(F)cc5s4)cc3)[C@H]2O1", "IC50": "> 50"},
      {"compound": "COc1ccc2nc(-c3ccc(N)cc3)sc2c1", "IC50": "> 50"},
      {"compound": "CC[C@@]1(O)C(=O)OCc2c1cc1n(c2=O)Cc2cc3ccccc3nc2-1", "note": "[CAMPTOTHECIN]", "IC50": 1.98},
      {"compound": "COc1cc([C@@H]2c3cc4c(cc3[C@@H](O[C@@H]3O[C@@H]5CO[C@@H](C)O[C@H]5[C@H](O)[C@H]3O)[C@H]3COC(=O)[C@H]23)OCO4)cc(OC)c1O", "note": "[ETOPOSIDE]", "IC50": 17.9}
    ]}
  ]
}
